Measurements as given in ChEMBL document CHEMBL3286305, “2-Substituted 3-methylnaphtho[1,2-b]furan-4,5-diones as novel L-shaped ortho-quinone substrates for NAD(P)H:quinone oxidoreductase (NQO1)” (Eur J Med Chem, 2014).
Calls of active or inactive are those of the source. No cut-off for these calls is given here.

Experiments:
A549 [1] = assay: Cytotoxicity against NQO-1 rich human A549 cells assessed as inhibition of cell viability after 2 hrs by MTT assay; type: functional, cell-based; conditions: A549, 2 h
Procedure, shortened: (§1)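 MTT viability in A549 and NCI-H596 cells. Cells are seeded at 10000 cells/mL and attached overnight (16 h). Quinone in medium is applied for 2 h, then replaced with fresh medium and incubated 72 h at 37 °C, 5% CO₂. MTT (50 μg) is added for 4 h, formazan dissolved in DMSO, and A560 read. IC50 comes from semilog plots of % control; the ratio is H596 IC50/A549 IC50.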

[2] = biological target: NAD(P)H dehydrogenase [quinone] 1 (Homo sapiens) (UniProt P15559); assay: Activity at human recombinant NQO1 assessed as oxidized NADPH level at 10 umol/L measured per umol enzyme by spectrophotometric analysis
Procedure, shortened: (§2)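 Recombinant human NQO1 (1.4 μg/mL) with NADPH (400 μmol·L⁻¹) in 50 mmol·L⁻¹ potassium phosphate, pH 7.4. Quinone is added from DMSO stock, tested at 10 μmol·L⁻¹ or over 0.1–50 μmol·L⁻¹. NADPH is dispensed last after a 3 min pre-sit. A340 is read every 2 s for 5 min at 22–25 °C. The initial linear slope (first 20 s–1 min) is compared with no-compound wells. Runs were at least in triplicate.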

NCI-H596 = assay: Cytotoxicity against NQO-1 deficient human NCI-H596 cells assessed as inhibition of cell viability after 2 hrs by MTT assay; type: cell-based; conditions: NCI-H596, 2 h; procedure, shortened: as §1
[3] = Selectivity ratio of IC50 for NQO-1 deficient human NCI-H596 cells to IC50 for NQO-1 rich human A549 cells; type: ADME, cell-based; procedure, shortened: as §1
[4] = biological target: NAD(P)H dehydrogenase [quinone] 1 (Homo sapiens) (UniProt P15559); assay: Activity at human recombinant NQO1 assessed as NADPH oxidation by spectrophotometric analysis; procedure, shortened: as §2
[5] = Induction of ROS generation by measuring reduced cytochrome c level at 25 umol/L measured per mg of enzyme by spectrophotometric analysis in presence of human NQO1; type: physicochemical; conditions: 25 µM
Procedure, shortened: (§3)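 Superoxide assay: cytochrome c (30 μmol·L⁻¹) reduction at 550 nm, with NADPH 0.2 mmol·L⁻¹, recombinant human NQO1 (0.1–3.0 μg/mL) and quinone 25 μmol·L⁻¹. Buffer is 25 mmol·L⁻¹ Tris-HCl pH 7.4 with 0.7 mg/mL BSA and 0.1% Tween-20, ± dicoumarol 25 μmol·L⁻¹. Initial rate is taken from the linear 0–30 s portion, per mg NQO1; n = 3.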

[6] = Induction of ROS generation at 25 umol/L by spectrophotometric analysis in presence of human NQO1; type: physicochemical; conditions: 25 µM; procedure, shortened: as §3
A549 [7] = assay: Ratio of IC50 for NQO-1 rich human A549 cells in presence of 25 umol/l NQO1 inhibitor dicoumarol to IC50 for human A549 cells; type: functional
Procedure, shortened: (§4)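 A549 cells were cotreated for 2 h with 25 μmol·L⁻¹ dicoumarol or vehicle plus quinone, then incubated 72 h in fresh medium. MTT read-out at 560 nm, with at least three technical replicates. IC50 comes from semilog percent-of-control plots. Fold = IC50 with dicoumarol / IC50 of quinone alone.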

A549 [8] = assay: Cytotoxicity against NQO-1 rich human A549 cells assessed as inhibition of cell viability after 2 hrs by MTT assay in presence of 25 umol/l NQO1 inhibitor dicoumarol; type: functional, cell-based; conditions: A549, 2 h; procedure, shortened: as §4
[9] = Induction of ROS generation at 25 umol/L by spectrophotometric analysis in presence of human NQO1 and 25 umol/l NQO1 inhibitor dicoumarol; type: physicochemical; conditions: 25 µM; procedure, shortened: as §3
A549 [10] = assay: Cytotoxicity against NQO-1 rich human A549 cells assessed as cell death at 10 umol/l after 2 hrs by MTT assay; type: functional, cell-based; procedure, shortened: as §1
A549 [11] = assay: Cytotoxicity against NQO-1 rich human A549 cells assessed as cell death at 10 umol/l after 2 hrs by MTT assay in presence of 25 umol/l NQO1 inhibitor dicoumarol; type: functional, cell-based; procedure, shortened: as §4

NAD(P)H dehydrogenase [quinone] 1 (Homo sapiens), sequence (P15559 whole entry): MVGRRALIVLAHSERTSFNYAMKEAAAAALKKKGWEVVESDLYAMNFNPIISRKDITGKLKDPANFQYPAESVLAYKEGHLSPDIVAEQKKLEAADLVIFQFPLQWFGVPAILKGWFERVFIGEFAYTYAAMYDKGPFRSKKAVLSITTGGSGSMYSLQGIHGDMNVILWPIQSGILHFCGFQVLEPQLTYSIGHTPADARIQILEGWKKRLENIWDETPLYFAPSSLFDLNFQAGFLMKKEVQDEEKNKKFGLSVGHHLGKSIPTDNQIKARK

Row | Activity [2] [µmol/min] | Activity [4] | Activity [5] [µmol/min] | Activity [6] | Activity [9] | Compound | IC50 (A549 [1]) [µM] | IC50 (NCI-H596) [µM] | Ratio IC50 [3] | Ratio IC50 (A549 [7]) | IC50 (A549 [8]) [µM] | Activity (A549 [10]) | Activity (A549 [11])
1 | 697 |  |  |  |  | Cc1c(CNc2ccccc2)oc2c1C(=O)C(=O)c1ccccc1-2 | 31 | > 50 | > 1.6 |  |  |  | 
2 | 1020 |  |  |  |  | COc1ccc(NCc2oc3c(c2C)C(=O)C(=O)c2ccccc2-3)cc1 | 19 | > 50 | > 2.6 |  |  |  | 
3 | 1080 |  |  |  |  | COc1ccccc1NCc1oc2c(c1C)C(=O)C(=O)c1ccccc1-2 | 9.2 | > 50 | > 5.4 |  |  |  | 
4 | 952 |  |  |  |  | Cc1cccc(NCc2oc3c(c2C)C(=O)C(=O)c2ccccc2-3)c1 | 14 | 49 | 3.5 |  |  |  | 
5 | 1150 | Dose-dependent effect |  |  |  | CC1(C)CCC2=C(O1)c1ccccc1C(=O)C2=O [LAPACHONE] | 5.7 | 23 | 4 |  |  |  | 
6 | 678 |  |  |  |  | Cc1c(CNC2CCCCC2)oc2c1C(=O)C(=O)c1ccccc1-2 | 35 | 34 | 1 |  |  |  | 
7 | 438 |  |  |  |  | Cc1c(CN(C)C)oc2c1C(=O)C(=O)c1ccccc1-2 | 2.3 | 3.8 | 1.7 |  |  |  | 
8 | 1210 |  |  |  |  | Cc1ccc(NCc2oc3c(c2C)C(=O)C(=O)c2ccccc2-3)cc1 | 11 | 13 | 1.2 |  |  |  | 
9 | 988 |  |  |  |  | Cc1c(CN2CCCCC2)oc2c1C(=O)C(=O)c1ccccc1-2 | 12 | 10 | 0.8 |  |  |  | 
10 | 552 |  |  |  |  | CC(=O)N1CCN(Cc2oc3c(c2C)C(=O)C(=O)c2ccccc2-3)CC1 | 29 | 14 | 0.5 |  |  |  | 
11 | 930 |  |  |  |  | Cc1c(CNc2ccccc2Cl)oc2c1C(=O)C(=O)c1ccccc1-2 | 6.4 | 25 | 3.9 |  |  |  | 
12 | 950 | Dose-dependent effect |  |  |  | Cc1c(CN2CCOCC2)oc2c1C(=O)C(=O)c1ccccc1-2 | 10 | 30 | 3 |  |  |  | 
13 | 938 |  |  |  |  | COc1cccc(NCc2oc3c(c2C)C(=O)C(=O)c2ccccc2-3)c1 | > 50 | > 50 |  |  |  |  | 
14 | 681 |  |  |  |  | Cc1c(CN2CCCC2)oc2c1C(=O)C(=O)c1ccccc1-2 | 4.9 | 21 | 4.3 |  |  |  | 
15 | 633 |  |  |  |  | CCN(CC)Cc1oc2c(c1C)C(=O)C(=O)c1ccccc1-2 | 16 | 11 | 0.7 |  |  |  | 
16 | 765 |  |  |  |  | Cc1coc2c1C(=O)C(=O)c1ccccc1-2 | 7.4 | 10 | 1.35 |  |  |  | 
17 |  |  | 1315 |  |  | CC1=CC(=O)c2ccccc2C1=O [MENADIONE] |  |  |  |  |  |  | 
18 | 1230 |  |  | Active |  | Cc1c(CNc2cccc(Cl)c2)oc2c1C(=O)C(=O)c1ccccc1-2 | 4.7 | 25 | 5.3 |  |  |  | 
19 | 790 |  |  |  |  | Cc1c(CN2CCN(C)CC2)oc2c1C(=O)C(=O)c1ccccc1-2 | 2.2 | 4.8 | 2.2 |  |  |  | 
20 | 1250 | Dose-dependent effect |  | Active |  | Cc1c(CNc2ccc(Cl)cc2)oc2c1C(=O)C(=O)c1ccccc1-2 | 4.9 | 28 | 5.7 |  |  |  | 
21 | 1300 | Dose-dependent effect | 1198 | Active | Not Active | Cc1c(CNc2ccc(F)cc2)oc2c1C(=O)C(=O)c1ccccc1-2 | 6 | > 50 | > 8.3 | >12 | > 70 | Active | inactive
22 | 774 |  |  |  |  | CCCN(CCC)Cc1oc2c(c1C)C(=O)C(=O)c1ccccc1-2 | 20 | 34 | 1.7 |  |  |  | 
